As a reminder, the Inhibition is the relative decrease from the control value, in per cent. The ED50 is the dose at which the effect has come halfway, by size or by number of responders.

What all share (assay type): functional
The species entered for experiment [1] is Mus musculus. The experiment is described as follows: In vitro activity for the ability to inhibit the uptake of Serotonin into mouse cortical slices; value ranges from 2.6-6.7. The procedure, abridged: (§1)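 Slices (60 mg cortical, 20 mg striatal) from untreated white mice (18–22 g) incubated with test compound, 0.2 nmol [3H]NE and 0.2 nmol [14C]-5-HT simultaneously, 0.48 μmol pargyline, 11 μmol glucose in 2.0 mL Krebs-Henseleit pH 7.4, 5 min under O2 with 6.5% CO2. 3H and 14C counted separately by liquid scintillation; active uptake = portion blocked by 3 × 10^-4 M cocaine.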

The test system of experiment [2] is Mus musculus. Nature of the experiment: Ability to inhibit the uptake of Serotonin into mouse cortical slices 1 hour after intraperitoneal injection ex vivo at a dose of >128. The procedure, abridged:
(§2)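 Ex vivo: white mice (18–22 g), four per dose, given test drug intraperitoneally; 1 h later cerebral cortical plus striatal slices incubated 5 min with 0.2 nmol [3H]NE and 0.2 nmol [14C]-5-HT, pargyline, glucose in Krebs-Henseleit buffer pH 7.4 under O2/6.5% CO2. Dual-channel scintillation counting of dissolved slices; active uptake defined as cocaine (3 × 10^-4 M)-inhibitable.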

The test system of experiment [3] is Mus musculus. The experiment is described as follows: Ability to inhibit the uptake of Norepinephrine into mouse cortical slices 1 hour after intraperitoneal injection ex vivo at a dose of >128. The procedure, abridged:
as §2

Experiment [4] is filed under the species Mus musculus. Nature of the experiment: In vitro activity for the ability to inhibit the uptake of Norepinephrine into mouse cortical slices; value ranges from 2.2-5.5. The procedure, abridged:
as §1

Experiment [5] deals with Mus musculus. The experiment is described as follows: Ability to inhibit the uptake of Norepinephrine into mouse cortical slices 1 hour after intraperitoneal injection ex vivo; value ranges from […]. Particulars: ip. The procedure, abridged:
as §2

The species entered for experiment [6] is Mus musculus. The experiment is described as follows: In vitro activity for the ability to inhibit the uptake of Norepinephrine into mouse cortical slices; value ranges from 1.1-4.4. The procedure, abridged:
as §1

For experiment [7], the species on record is Mus musculus. Nature of the experiment: In vitro activity for the ability to inhibit the uptake of Serotonin into mouse cortical slices; value ranges from 0.8-3.0. In outline: as §1
In experiment [8] the test system is Mus musculus. The experiment is described as follows: Ability to inhibit the uptake of Serotonin into mouse cortical slices 1 hour after intraperitoneal injection ex vivo value ranges from 27-224. The note with it: ip. The procedure, abridged:
as §2

The species named for experiment [9] is Mus musculus. The experiment is described as follows: In vitro activity for the ability to inhibit the uptake of Serotonin into mouse cortical slices; value ranges from 0.3-1.0. The procedure, abridged: as §1
Experiment [10] deals with Mus musculus. The experiment is described as follows: Ability to inhibit the uptake of Serotonin into mouse cortical slices 1 hour after intraperitoneal injection ex vivo at concentration of 102 uM/Kg. The procedure, abridged:
as §2

Experiment [11] is filed under the species Mus musculus. Nature of the experiment: In vitro activity for the ability to inhibit the uptake of Norepinephrine into mouse cortical slices at a dose of >25. The procedure, abridged:
as §1

Experiment [12] deals with Mus musculus. Nature of the experiment: Ability to inhibit the uptake of Norepinephrine into mouse cortical slices 1 hour after intraperitoneal injection ex vivo at a dose of 102. The procedure, abridged:
as §2

The species named for experiment [13] is Mus musculus. The experiment is described as follows: In vitro activity for the ability to inhibit the uptake of Serotonin into mouse cortical slices at a dose of 27. In outline: as §1
The test system of experiment [14] is Mus musculus. Nature of the experiment: Ability to inhibit the uptake of Norepinephrine into mouse cortical slices 1 hour after intraperitoneal injection ex vivo at a dose of >106. In outline:
as §2

The species entered for experiment [15] is Mus musculus. Nature of the experiment: In vitro activity for the ability to inhibit the uptake of Norepinephrine into mouse cortical slices Value ranges from […]. In outline:
as §1

In experiment [16] the test system is Mus musculus. Nature of the experiment: Ability to inhibit the uptake of Serotonin into mouse cortical slices 1 hour after intraperitoneal injection ex vivo at a dose > 106. In outline:
as §2

Experiment [17] is filed under the species Mus musculus. The experiment is described as follows: In vitro activity for the ability to inhibit the uptake of Serotonin into mouse cortical slices; value ranges from […]. In outline: as §1
Experiment [18] deals with Mus musculus. Nature of the experiment: Ability to inhibit the uptake of Serotonin into mouse cortical slices 1 hour after intraperitoneal injection ex vivo at a dose of >117. The procedure, abridged: as §2
In experiment [19] the test system is Mus musculus. The experiment is described as follows: Ability to inhibit the uptake of Norepinephrine into mouse cortical slices 1 hour after intraperitoneal injection ex vivo at a dose of >117. The procedure, abridged:
as §2

The species named for experiment [20] is Mus musculus. Nature of the experiment: In vitro activity for the ability to inhibit the uptake of Norepinephrine into mouse cortical slices; value ranges from 2.3-7.0. In outline: as §1
The test system of experiment [21] is Mus musculus. Nature of the experiment: Ability to inhibit the uptake of Serotonin into mouse cortical slices 1 hour after intraperitoneal injection ex vivo. The note with it: ip. In outline: as §2
The species entered for experiment [22] is Mus musculus. Nature of the experiment: In vitro activity for the ability to inhibit the uptake of Norepinephrine into mouse cortical slices; value ranges from 0.2-1.0. In outline: as §1
Experiment [23] is filed under the species Mus musculus. The experiment is described as follows: In vitro activity for the ability to inhibit the uptake of Serotonin into mouse cortical slices; value ranges from 2.0-6.4. The procedure, abridged:
as §1

Experiment [24] has as its system Mus musculus. Nature of the experiment: Ability to inhibit the uptake of Norepinephrine into mouse cortical slices 1 hour after intraperitoneal injection ex vivo; value ranges from 11-23. The note with it: ip. The procedure, abridged: as §2
In experiment [25] the test system is Mus musculus. Nature of the experiment: Ability to inhibit the uptake of Norepinephrine into mouse cortical slices 1 hour after intraperitoneal injection ex vivo. The note with it: ip.
Experiment [26] is filed under the species Mus musculus. The experiment is described as follows: (§3) In vitro activity for the ability to inhibit the uptake of Norepinephrine into mouse cortical slices. Particulars: read-out: ED50 (the source's name). In outline: (§4)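 Slices from untreated white mice (18–22 g), four animals per dose: 60 mg cortical plus 20 mg striatal, with test compound in the bath. Simultaneous uptake of [3H]NE and [14C]-5-HT (0.2 nmol each), with 0.48 μmol pargyline and 11 μmol glucose in 2.0 mL Krebs-Henseleit buffer, pH 7.4. Incubation 5 min under O2/6.5% CO2. Separate 3H and 14C channels; active uptake is the portion inhibited by 3 × 10^-4 M cocaine.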

The species named for experiment [27] is Mus musculus. Nature of the experiment: (§5) In vitro activity for the ability to inhibit the uptake of Serotonin into mouse cortical slices. The note with it: read-out: ED50 (the source's name). The procedure, abridged: as §4
The species entered for experiment [28] is Mus musculus. Described as §5. In outline: as §1
For experiment [29], the species on record is Mus musculus. The experiment is described as §3. The procedure, abridged:
as §1

Regarding `CN(C)CCc1nnc2ccccc2c1-c1cccc(Cl)c1`, the EC50 in experiment [1] is 4.2 µM; in experiment [4] it was 3.5 µM. In addition, the results for the Inhibition in experiment [2] and in experiment [3] were 42% and 49%, respectively.

On to `CN(C)CC/C=C1\c2ccccc2CCc2cccc(N)c21`, for which the results for the median effective dose (ED50) in experiment [5] and in experiment [8] were 15 µmol/kg and 55 µmol/kg, respectively. In addition, the EC50 came out at 2.2 µM in experiment [6] and 1.6 µM in [7].

For `CN(C)CC/C=C(\c1cccc(Cl)c1)c1ccccc1N`, the EC50 in experiment [9] is 0.5 µM. The Inhibition amounted to 55% in experiment [10], 37% in experiment [11] and 33% in experiment [12].

`CN(C)CCc1nnc2cccc3c2c1-c1ccccc1CC3`: the values for the Inhibition in experiment [13], in [14] and in [16] were 46%, 13% and 11%, respectively. The compound further registered an EC50 in experiment [15] of 6.6 µM.

For the compound `CN(C)CCc1nnc2cccc3c2c1-c1cc(Cl)ccc1S3`, the EC50 in experiment [17] turned out to be 7.3 µM; in [20], 3.8 µM. Moreover, the Inhibition in [18] is on record as 16%; in [19] it was 27%.

Turning to `CN(C)CC/C=C1\c2cc(Cl)ccc2Sc2cccc(N)c21`, the ED50 was > 99 µmol/kg in [21] and 16 µmol/kg in [24]. Further, the results for the EC50 in experiment [22] and in experiment [23] were 0.7 µM and 3.5 µM, respectively.

Turning to `CN(C)CCC=C1c2ccccc2CCc2ccccc21` [AMITRIPTYLINE], the ED50 in [25] is 144 µmol/kg; in [21], > 144 µmol/kg. In addition, the EC50 in experiment [26] worked out at 5.4 µM; in experiment [27], 2.9 µM.

Turning to `CNCCCN1c2ccccc2CCc2ccccc21` [DESIPRAMINE], the 50% effective dose (ED50) in experiment [21] was > 132 µmol/kg. In addition, the EC50 in experiment [28] worked out at 12 µM; in experiment [29] it was 0.07 µM.

In the case of `CN(C)CCCN1c2ccccc2CCc2ccccc21` [IMIPRAMINE], the 50% effective dose (ED50) in experiment [25] came out at 63 µmol/kg; in [21] it was 126 µmol/kg. Also, the figures for the EC50 in experiment [28] and in experiment [29] were 0.3 µM and 1.3 µM, respectively.

For the origin of these results see ChEMBL document CHEMBL1122897, “Tetracyclic pyridazines as potential psychopharmacological agents” (J Med Chem, 1985).
